This is an account of results in ChEMBL document CHEMBL3243962, “Antileukemic activity of derivatives of 1,2-dimethyl-3,4-bis(hydroxymethyl)-5-phenylpyrrole bis(N-methylcarbamate)” (J Med Chem, 1979).

Data set [1] concerns P388. Description: Antitumor activity against mouse P388 cells allografted in CD2F1 mouse assessed as increase in mouse survival at 5 mg/kg, ip of total 9 doses starting 24 hrs post tumor inoculation measured on day 5 of inoculation relative to control. It is filed as functional. To be noted: route intraperitoneal. Summed up:
(§1)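 Male CD2F1 mice inoculated ip with 6×10^6 P388 leukemia cells. Dosing was ip as a suspension in distilled water–Tween 80, nine daily doses starting 24 h after inoculation. Activity was read as median survival time of treated vs control mice (% T/C); % T/C ≥ 120 was considered significant. Groups were 6 mice.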

Data set [2] concerns P388. Briefly: Antitumor activity against mouse P388 cells allografted in CD2F1 mouse assessed as increase in mouse survival at 40 mg/kg, ip of total 9 doses starting 24 hrs post tumor inoculation measured on day 5 of inoculation relative to control. Format: functional. To be noted: route intraperitoneal. Summed up:
as §1

The subject of data set [3] is Mus musculus. Description: Toxicity in mouse P388 cells allografted CD2F1 mouse assessed as mouse survival at 5 mg/kg, ip of total 9 doses starting 24 hrs post tumor inoculation measured on day 5 of inoculation relative to control. Format: organism-based. As to conditions: in vivo. More on the design: dose 5 mg/kg, route intraperitoneal. The gist of the method:
(§2)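 Male CD2F1 mice bearing ip P388 leukemia (6×10^6 cells) were dosed ip with nine daily doses in distilled water–Tween 80 suspension, starting 24 h after inoculation. Survivors per group of 6 were counted on day 5, i.e. 4 days after the first dose. Body-weight change of treated minus control mice was also recorded.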

Data set [4] deals with Mus musculus. Briefly: Toxicity in mouse P388 cells allografted CD2F1 mouse assessed as mouse survival at 20 mg/kg, ip of total 9 doses starting 24 hrs post tumor inoculation measured on day 5 of inoculation relative to control. It is filed as organism-based. More on the design: dose 20 mg/kg, route intraperitoneal. As to conditions: in vivo. Summed up:
as §2

For data set [5], the system named is Mus musculus. Briefly: Toxicity in mouse P388 cells allografted CD2F1 mouse assessed as body weight loss at 40 mg/kg, ip of total 9 doses starting 24 hrs post tumor inoculation measured on day 5 of inoculation relative to control. It is filed as organism-based. More on the design: dose 40 mg/kg, route intraperitoneal. To be noted: in vivo. Summed up:
(§3)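 Male CD2F1 mice inoculated ip with 6×10^6 P388 leukemia cells. Compounds given ip as distilled water–Tween 80 suspension, nine daily doses starting 24 h after inoculation; six mice per dose group. Treated-minus-control body-weight change (T − C) and toxicity-day survivors recorded on day 5 (4 days after first dose).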

The test system of data set [6] is P388. Briefly: Antitumor activity against mouse P388 cells allografted in CD2F1 mouse assessed as increase in mouse survival at 20 mg/kg, ip of total 9 doses starting 24 hrs post tumor inoculation measured on day 5 of inoculation relative to control. It is filed as functional. As to conditions: route intraperitoneal. The gist of the method:
as §1

Data set [7] has as its system Mus musculus. Description: Toxicity in mouse P388 cells allografted CD2F1 mouse assessed as body weight loss at 20 mg/kg, ip of total 9 doses starting 24 hrs post tumor inoculation measured on day 5 of inoculation relative to control. As to conditions: in vivo. Also noted: dose 20 mg/kg, route intraperitoneal. It is filed as organism-based. The gist of the method: as §3

Data set [8] relates to Mus musculus. Briefly: Toxicity in mouse P388 cells allografted CD2F1 mouse assessed as mouse survival at 10 mg/kg, ip of total 9 doses starting 24 hrs post tumor inoculation measured on day 5 of inoculation relative to control. To be noted: in vivo. More on the design: dose 10 mg/kg, route intraperitoneal. Format: organism-based. The gist of the method:
as §2

The test system of data set [9] is P388. Description: Antitumor activity against mouse P388 cells allografted in CD2F1 mouse assessed as increase in mouse survival at 10 mg/kg, ip of total 9 doses starting 24 hrs post tumor inoculation measured on day 5 of inoculation relative to control. It is filed as functional. To be noted: route intraperitoneal. The gist of the method:
as §1

In data set [10] the test system is Mus musculus. Description: Toxicity in mouse P388 cells allografted CD2F1 mouse assessed as body weight loss at 5 mg/kg, ip of total 9 doses starting 24 hrs post tumor inoculation measured on day 5 of inoculation relative to control. It is filed as organism-based. Also noted: dose 5 mg/kg, route intraperitoneal. As to conditions: in vivo. Summed up:
as §3

Data set [11] concerns Mus musculus. Description: Toxicity in mouse P388 cells allografted CD2F1 mouse assessed as body weight loss at 10 mg/kg, ip of total 9 doses starting 24 hrs post tumor inoculation measured on day 5 of inoculation relative to control. It is filed as organism-based. Also noted: dose 10 mg/kg, route intraperitoneal. As to conditions: in vivo. Summed up: as §3
Data set [12] concerns Mus musculus. Briefly: Toxicity in mouse P388 cells allografted CD2F1 mouse assessed as mouse survival at 100 mg/kg, ip of total 9 doses starting 24 hrs post tumor inoculation measured on day 5 of inoculation relative to control. Format: organism-based. More on the design: dose 100 mg/kg, route intraperitoneal. To be noted: in vivo. The gist of the method: as §2
Data set [13] has as its system Mus musculus. Description: Toxicity in mouse P388 cells allografted CD2F1 mouse assessed as body weight loss at 50 mg/kg, ip of total 9 doses starting 24 hrs post tumor inoculation measured on day 5 of inoculation relative to control. More on the design: dose 50 mg/kg, route intraperitoneal. As to conditions: in vivo. It is filed as organism-based. Summed up: as §3

For data set [14], the system named is Mus musculus. Briefly: Toxicity in mouse P388 cells allografted CD2F1 mouse assessed as body weight loss at 200 mg/kg, ip of total 9 doses starting 24 hrs post tumor inoculation measured on day 5 of inoculation relative to control. More on the design: dose 200 mg/kg, route intraperitoneal. To be noted: in vivo. Format: organism-based. Summed up:
as §3

In data set [15] the test system is P388. Description: Antitumor activity against mouse P388 cells allografted in CD2F1 mouse assessed as increase in mouse survival at 100 mg/kg, ip of total 9 doses starting 24 hrs post tumor inoculation measured on day 5 of inoculation relative to control. Format: functional. As to conditions: route intraperitoneal. The gist of the method:
as §1

Data set [16] deals with Mus musculus. Description: Toxicity in mouse P388 cells allografted CD2F1 mouse assessed as body weight loss at 25 mg/kg, ip of total 9 doses starting 24 hrs post tumor inoculation measured on day 5 of inoculation relative to control. Format: organism-based. Also noted: dose 25 mg/kg, route intraperitoneal. To be noted: in vivo. Summed up: as §3
Data set [17] concerns P388. Description: Antitumor activity against mouse P388 cells allografted in CD2F1 mouse assessed as increase in mouse survival at 25 mg/kg, ip of total 9 doses starting 24 hrs post tumor inoculation measured on day 5 of inoculation relative to control. It is filed as functional. As to conditions: route intraperitoneal. Summed up:
as §1

The subject of data set [18] is Mus musculus. Briefly: Toxicity in mouse P388 cells allografted CD2F1 mouse assessed as body weight loss at 12.5 mg/kg, ip of total 9 doses starting 24 hrs post tumor inoculation measured on day 5 of inoculation relative to control. Format: organism-based. Also noted: dose 12.5 mg/kg, route intraperitoneal. To be noted: in vivo. The gist of the method:
as §3

For data set [19], the system named is Mus musculus. Description: Toxicity in mouse P388 cells allografted CD2F1 mouse assessed as mouse survival at 50 mg/kg, ip of total 9 doses starting 24 hrs post tumor inoculation measured on day 5 of inoculation relative to control. Format: organism-based. Also noted: dose 50 mg/kg, route intraperitoneal. As to conditions: in vivo. The gist of the method: as §2

For data set [20], the system named is P388. Briefly: Antitumor activity against mouse P388 cells allografted in CD2F1 mouse assessed as increase in mouse survival at 200 mg/kg, ip of total 9 doses starting 24 hrs post tumor inoculation measured on day 5 of inoculation relative to control. To be noted: route intraperitoneal. It is filed as functional. The gist of the method:
as §1

For data set [21], the system named is Mus musculus. Description: Toxicity in mouse P388 cells allografted CD2F1 mouse assessed as mouse survival at 12.5 mg/kg, ip of total 9 doses starting 24 hrs post tumor inoculation measured on day 5 of inoculation relative to control. Format: organism-based. More on the design: dose 12.5 mg/kg, route intraperitoneal. As to conditions: in vivo. Summed up: as §2

Data set [22] relates to Mus musculus. Briefly: Toxicity in mouse P388 cells allografted CD2F1 mouse assessed as body weight loss at 100 mg/kg, ip of total 9 doses starting 24 hrs post tumor inoculation measured on day 5 of inoculation relative to control. To be noted: in vivo. More on the design: dose 100 mg/kg, route intraperitoneal. Format: organism-based. Summed up:
as §3

In data set [23] the test system is P388. Briefly: Antitumor activity against mouse P388 cells allografted in CD2F1 mouse assessed as increase in mouse survival at 50 mg/kg, ip of total 9 doses starting 24 hrs post tumor inoculation measured on day 5 of inoculation relative to control. It is filed as functional. As to conditions: route intraperitoneal. Summed up:
as §1

The subject of data set [24] is Mus musculus. Briefly: Toxicity in mouse P388 cells allografted CD2F1 mouse assessed as mouse survival at 25 mg/kg, ip of total 9 doses starting 24 hrs post tumor inoculation measured on day 5 of inoculation relative to control. Format: organism-based. More on the design: dose 25 mg/kg, route intraperitoneal. As to conditions: in vivo. Summed up: as §2
The subject of data set [25] is Mus musculus. Description: Toxicity in mouse P388 cells allografted CD2F1 mouse assessed as mouse survival at 200 mg/kg, ip of total 9 doses starting 24 hrs post tumor inoculation measured on day 5 of inoculation relative to control. Format: organism-based. Also noted: dose 200 mg/kg, route intraperitoneal. To be noted: in vivo. Summed up:
as §2

The subject of data set [26] is P388. Briefly: Antitumor activity against mouse P388 cells allografted in CD2F1 mouse assessed as increase in mouse survival at 12.5 mg/kg, ip of total 9 doses starting 24 hrs post tumor inoculation measured on day 5 of inoculation relative to control. It is filed as functional. To be noted: route intraperitoneal. The gist of the method: as §1

Structures are written as SMILES.

Turning to `CNC(=O)OCc1c(COC(=O)NC)c(-c2ccc(Br)cc2)n(C)c1C`, the T/C (in general, the result in the treated group divided by that in the control group, in per cent) in [1] was 144%; in data set [2], under 75%; in data set [6] it was 155%; in [9], 146%. The Activity result in data set [3] is reported as “Non-toxic”; in data set [4] it was “Non-toxic”; in data set [5], 5 g; in data set [7], 2.8 g; in data set [8], “Non-toxic”; in data set [10], 1.8 g. Moreover, the Activity in [11] was found to be 2.8 g.

In the case of `CNC(=O)OCc1c(COC(=O)NC)c(-c2ccc(Sc3ccccc3)cc2)n(C)c1C`, the Activity entry in data set [12] is reported as “Non-toxic”; in data set [13], 2.1 g; in data set [14], 3 g; in data set [16], 2.1 g; in data set [18], 0.9 g; in data set [19] it was “Non-toxic”. For the same molecule, the Activity result in data set [21] was “Non-toxic”; in [22], 3.3 g; in data set [24] it was “Non-toxic”; in data set [25], “Non-toxic”. The T/C in [15] turned out to be 171%; in [17] it was 146%; in [20], 108%; in data set [23] it was 162%; in data set [26], 142%.
